pIC50: −log10 of the molar value.
Legend:
[1] = Antiproliferative activity against mouse B16-F1 cells after 96 hrs by SRB assay; format: functional, cell-based; settings: B16-F1, 96 h
[2] = tested on: LNCaP; assay: Antiproliferative activity against human LNCAP cells after 96 hrs by SRB assay; format: functional, cell-based
Summary of the method: (§1)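 Prostate cancer lines were exposed to compound for 96 h, with cell growth read by sulforhodamine B staining. Results are IC50 ± SEM.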

[3] = tested on: A-375; assay: Antiproliferative activity against human A375 cells after 96 hrs by SRB assay; format: functional, cell-based; settings: A-375, 96 h
[4] = Antiproliferative activity against human PPC1 cells after 96 hrs by SRB assay; format: functional, cell-based; settings: PPC-1, 96 h; summary of the method: as §1
[5] = tested on: DU-145; assay: Antiproliferative activity against human DU145 cells after 96 hrs by SRB assay; format: functional, cell-based; settings: DU-145, 96 h; summary of the method: as §1
[6] = Antiproliferative activity against human PC3 cells after 96 hrs by SRB assay; format: functional, cell-based; settings: PC-3, 96 h; summary of the method: as §1
[7] = tested on: Liver microsome; assay: Half life in human liver microsomes at 0.5 uM by LC-MS/MS analysis
[8] = tested on: Liver microsome; assay: Half life in rat liver microsomes at 0.5 uM by LC-MS/MS analysis
[9] = tested on: Liver; assay: Half life in mouse liver microsomes at 0.5 uM by LC-MS/MS analysis
[10] = target: T1, Tubulin (Bos taurus) (UniProt Q6B856+Q862L2+Q862F3); assay: Inhibition of bovine brain tubulin polymerization at 5 uM for 20 mins by spectrophotometry
Summary of the method: (§2)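 Bovine brain tubulin (0.4 mg, >97% pure) in general tubulin buffer pH 6.9 (80 mM PIPES, 2.0 mM MgCl2, 0.5 mM EGTA, 1 mM GTP) with compound at 5 or 10 μM, 37 °C. A340 was read each minute for 20 min, and percent inhibition was taken relative to vehicle.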

[11] = target: T1, Tubulin (Bos taurus); assay: Inhibition of bovine brain tubulin polymerization at 10 uM for 20 mins by spectrophotometry; summary of the method: as §2

Row | SMILES | pIC50 [2] | pIC50 [3] | pIC50 [5] | t1/2 [7] [min] | t1/2 [8] [min] | t1/2 [9] [min] | inhibition [10] [%] | inhibition [11] [%] | pIC50 [1] | pIC50 [4] | pIC50 [6]
1 | COc1cc(-c2cccc3[nH]c(-c4n[nH]c5ccccc45)nc23)cc(OC)c1OC | 5.80 | 5.96 | 5.40 | – | – | – | – | – | – | 6.00 | 6.10
2 | COc1cc(C(=O)c2csc(Nc3ccccc3)n2)cc(OC)c1OC | 7.55 | 7.55 | 7.15 | – | – | – | – | – | 7.19 | 7.37 | 7.68
3 | COc1cc(C(=O)c2csc(-c3ccccc3)n2)cc(OC)c1OC(=O)CCl | < 5.00 | 4.97 | < 5.00 | – | – | – | – | – | 5.49 | < 5.00 | < 5.00
4 | COc1cc(-c2cccc3[nH]c(-c4ccc5[nH]ccc5c4)nc23)cc(OC)c1OC | 7.55 | 7.60 | 7.24 | – | – | – | 30 | 60 | – | 7.70 | 7.66
5 | COc1cc(-c2nccc3[nH]c(-c4ccc5[nH]ccc5c4)nc23)cc(OC)c1OC | 8.30 | 8.30 | – | 45.3 | 30.4 | 19.7 | 33 | 81 | – | 7.38 | 8.22
6 | COc1cc(C(=O)c2csc(-c3ccccc3)n2)cc(OC)c1OC | – | – | – | – | – | – | – | – | 7.26 | 7.37 | 7.68
7 | COc1cc(-c2cccc3[nH]c(-c4c[nH]c5ccccc45)nc23)cc(OC)c1OC | 6.10 | 6.22 | 5.38 | – | – | – | – | – | – | 5.89 | 6.05

Further lines, with some results ahead:

Row | pIC50 [2] | pIC50 [3] | pIC50 [5] | t1/2 [7] [min] | t1/2 [8] [min] | t1/2 [9] [min] | inhibition [10] [%] | inhibition [11] [%] | SMILES | pIC50 [1] | pIC50 [4] | pIC50 [6]
8 | < 4.52 | < 4.52 | < 4.52 | – | – | – | – | – | COc1cc(C(=O)c2c[nH]c(Nc3ccccc3)n2)cc(OC)c1OC | < 4.52 | < 4.52 | < 4.52
9 | 7.89 | 7.60 | 7.62 | – | – | – | – | – | COc1cc(C(=O)c2csc(Nc3ccc4[nH]ccc4c3)n2)cc(OC)c1OC | 7.08 | 7.82 | 7.92
10 | 7.51 | 7.70 | 6.95 | 7.8 | 9.7 | 4 | – | – | COCOc1c(OC)cc(C(=O)c2csc(-c3ccccc3)n2)cc1OC | 7.72 | 7.66 | 7.77
11 | 6.93 | 6.28 | 6.33 | – | – | – | – | – | COc1cc(C(=O)c2csc(-c3ccccc3)n2)cc(OC)c1OCCN | 6.85 | 6.74 | 6.80
12 | 5.85 | 5.51 | 6.22 | – | – | – | – | – | COc1cc(C(=O)c2csc(-c3ccccc3)n2)cc(OC)c1OCCN1C(=O)c2ccccc2C1=O | 5.89 | 6.22 | < 5.00
13 | < 5.00 | 4.65 | < 5.00 | – | – | – | – | – | COc1cc(C(=O)c2csc(-c3ccccc3)n2)cc(OC)c1OC(=O)C(F)(F)F | 5.05 | < 5.00 | < 5.00
14 | 5.68 | – | 5.11 | – | – | – | – | – | COc1cc(-c2cccc3[nH]c(-c4ccccc4)nc23)cc(OC)c1OC | – | 5.68 | 5.62
15 | < 5.00 | < 5.00 | < 5.00 | – | – | – | – | – | COc1cc(C(=O)c2csc(-c3ccccc3)n2)cc(OC)c1OCc1ccccc1 | 4.97 | < 5.00 | < 5.00

Reference: ChEMBL document CHEMBL3352202 (J Med Chem, 2014)
